Reference: ChEMBL document CHEMBL3864135, “Synthesis and pharmacological evaluation of functionalized isoindolinones on GABA-activated chloride currents in rat cerebellum granule cells in culture” (Bioorg Med Chem Lett, 2016)

How the values were obtained:
[1] = Drug metabolism assessed as decarboxylated metabolite formation; format: ADME
[2] = target: T1, Gamma-aminobutyric acid receptor subunit alpha-1/beta-2/beta-3/gamma-2 (Rattus norvegicus) (UniProt P18508+P62813+P63079+P63138); experiment: Agonist activity at GABA alpha1beta2beta3gamma2 receptor Bzd binding site in Sprague-Dawley rat cerebellar granule cells assessed as increase in GABA-activated chloride currents at 1 uM by whole-cell patch clamp technique relative to control
Procedure, shortened: (§1)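 Whole-cell patch clamp on cultured rat cerebellar granule cells. Peak, rapidly desensitizing chloride current evoked by 10 μM GABA, recorded with and without test compound. Compounds applied at 1 μM, or at 0.47 μM where solubility limited. Change expressed as percent of the current with GABA alone (E %), mean ± SEM. Student's t-test against GABA alone.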

[3] = Solubility of the compound in water; format: physicochemical; conditions: buffer
[4] = Solubility of the compound in ethanol; format: physicochemical
[5] = Solubility of the compound in DMSO; format: physicochemical
[6] = Solubility of the compound in phosphate buffer at pH 3.2; format: physicochemical
[7] = target: T1, Gamma-aminobutyric acid receptor subunit alpha-1/beta-2/beta-3/gamma-2 (Rattus norvegicus); experiment: Inverse agonist activity at GABA alpha1beta2beta3gamma2 receptor Bzd binding site in Sprague-Dawley rat cerebellar granule cells assessed as decrease in GABA-activated chloride currents at 1 uM by whole-cell patch clamp technique relative to control; procedure, shortened: as §1
[8] = target: T1, Gamma-aminobutyric acid receptor subunit alpha-1/beta-2/beta-3/gamma-2 (Rattus norvegicus); experiment: Inverse agonist activity at GABA alpha1beta2beta3gamma2 receptor Bzd binding site in Sprague-Dawley rat cerebellar granule cells assessed as decrease in GABA-activated chloride currents at 0.47 uM by whole-cell patch clamp technique relative to control; procedure, shortened: as §1

SMILES | Drug metabolism [1] | Efficacy [2] | solubility [3] | solubility [4] | solubility [5] | solubility [6] | Efficacy [7] | Efficacy [8]
CN1CCN(C(=O)OC2c3nccnc3C(=O)N2c2ccc(Cl)cn2)CC1 (stereo not given) [ZOPICLONE] | 50 %ID | 58% | – | – | – | – | – | –
CN1CCN(C(=O)CC2c3ccccc3C(=O)N2c2ccc([N+](=O)[O-])cn2)CC1.Cl (stereo not given) | – | 34% | Soluble | Soluble | Soluble | Soluble | – | –
Cc1ccc(N2CCN(C(=O)CC3c4ccccc4C(=O)N3c3ccc([N+](=O)[O-])cn3)CC2)cc1.Cl (stereo not given) | – | – | Soluble | Soluble | Insoluble | Soluble | – | –
CN1CCN(C(=O)CC2c3ccccc3C(=O)N2c2ccccn2)CC1.Cl (stereo not given) | – | 20% | Soluble | Soluble | Soluble | Soluble | – | –
Cl.O=C(CC1c2ccccc2C(=O)N1c1ccc([N+](=O)[O-])cn1)N1CCN(c2ccccc2)CC1 (stereo not given) | – | – | Soluble | Soluble | Soluble | Soluble | 27% | –
Cl.O=C(CC1c2ccccc2C(=O)N1c1ccc([N+](=O)[O-])cn1)N1CCN(c2ccc(F)cc2)CC1 (stereo not given) | – | – | Soluble | Soluble | Soluble | Soluble | – | –
CN1CCN(C(=O)CC2c3ccccc3C(=O)N2c2ccc(N)cn2)CC1.Cl (stereo not given) | – | – | Soluble | Soluble | Insoluble | Soluble | – | 23%
COc1ccc(N2CCN(C(=O)CC3c4ccccc4C(=O)N3c3ccc([N+](=O)[O-])cn3)CC2)cc1.Cl (stereo not given) | – | – | Soluble | Soluble | Soluble | Soluble | 21% | –
CN1CCN(C(=O)CC2c3ccccc3C(=O)N2c2ccc(Br)cn2)CC1.Cl (stereo not given) | – | 26% | Soluble | Soluble | Soluble | Soluble | – | –
Cl.O=C(CC1c2ccccc2C(=O)N1c1ccc([N+](=O)[O-])cn1)N1CCN(c2ccc(Cl)cc2)CC1 (stereo not given) | – | – | Soluble | Soluble | Soluble | Soluble | 36% | –
Cc1ccc(N2C(=O)c3ccccc3C2CC(=O)N2CCN(C)CC2)nc1.Cl (stereo not given) | – | 21% | Soluble | Soluble | Soluble | Soluble | – | –
CN1CCN(C(=O)CC2c3ccccc3C(=O)N2c2ccc(Cl)cn2)CC1.Cl (stereo not given) | – | 18% | Soluble | Soluble | Soluble | Soluble | – | –
